Experimental findings from ChEMBL document CHEMBL3046416, “Differential susceptibility to glyphosate among the Conyza weed species in Spain” (J Agric Food Chem, 2010) are described below.

The test system of data set [1] is Conyza bonariensis. In words: Herbicidal activity against Conyza bonariensis (hairy fleabane) at rosette stage (BBHC14 to 15) assessed as growth inhibition measured after 21 days. In kind it is functional. The procedure, abridged:
(§1)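 Glyphosate-susceptible plants were grown in a growth chamber (28/18 °C day/night, 16 h photoperiod, 80% RH). Commercial glyphosate was sprayed from 50 cm in a laboratory spray chamber at rosette (BBCH 14-15), or, for C. bonariensis only, also at bolting (BBCH 32) or flowering (BBCH 55). Shoot fresh weight was taken 21 d later as % of untreated. Five replications of three plants each. ED50 came from a log-logistic regression of pooled data.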

Data set [2] concerns Conyza sumatrensis. As to the kind of experiment: Drug absorption in Conyza sumatrensis (tall fleabane) assessed as translocation in rest of plant at […] measured after 96 hr by liquid scintillation spectrometry. In kind it is ADME, organism-based. As to conditions: in vivo. In short, it runs like this:
(§2)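 Glyphosate-susceptible plants were grown in pots in a growth chamber (28/18 °C, 16 h photoperiod). They were treated with commercial glyphosate spiked with [14C]glyphosate (0.417 kBq μL-1; 1 g ai L-1, i.e. 200 g ai ha-1 in 200 L). Plants were harvested 96 h after treatment. Unabsorbed label was rinsed from the treated leaf with water-acetone (1:1). Plants were split into treated leaf, rest of shoot and root, and the rinsate was counted by liquid scintillation.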

Data set [3] deals with Root. As to the kind of experiment: Drug absorption in Conyza bonariensis (hairy fleabane) assessed as translocation in root at […] measured after 96 hr by liquid scintillation spectrometry. In kind it is ADME. In short, it runs like this:
as §2

A short description of data set [4]: Ratio of ED50 for hairy fleabane Conyza canadensis to ED50 for tall fleabane Conyza sumatrensis. In kind it is functional.
Data set [5] relates to Conyza bonariensis. In words: Drug absorption in Conyza bonariensis (hairy fleabane) assessed as translocation in rest of plant at […] measured after 96 hr by liquid scintillation spectrometry. In kind it is ADME, organism-based. As to conditions: in vivo. The procedure, abridged:
as §2

The subject of data set [6] is Root. In words: Drug absorption in Conyza canadensis (horseweed) assessed as translocation in root at […] measured after 96 hr by liquid scintillation spectrometry. In kind it is ADME. As to conditions: erigeron canadensis. In short, it runs like this: as §2
The test system of data set [7] is Leaf. In words: Drug absorption in Conyza bonariensis (hairy fleabane) assessed as translocation in treated leaf at […] measured after 96 hr by liquid scintillation spectrometry. It is filed as ADME. As to conditions: other. In short, it runs like this:
as §2

The subject of data set [8] is Erigeron canadensis. As to the kind of experiment: Herbicidal activity against Conyza canadensis (horseweed) at rosette stage (BBHC14 to 15) assessed as growth inhibition measured after 21 days. In kind it is functional. The procedure, abridged: as §1
Data set [9] has as its system Root. In words: Drug absorption in Conyza sumatrensis (tall fleabane) assessed as translocation in root at […] measured after 96 hr by liquid scintillation spectrometry. It is filed as ADME. In short, it runs like this: as §2
Data set [10] is described as follows: Ratio of ED50 for hairy fleabane Conyza bonariensis to ED50 for tall fleabane Conyza sumatrensis. It is filed as functional.
The subject of data set [11] is Conyza sumatrensis. In words: Herbicidal activity against Conyza sumatrensis ( tall fleabane) at rosette stage (BBHC14 to 15) assessed as growth inhibition measured after 21 days. It is filed as functional. In short, it runs like this: as §1
In data set [12] the test system is Conyza bonariensis. In words: Herbicidal activity against Conyza bonariensis (hairy fleabane) at bolting stage (BBHC32) assessed as growth inhibition measured after 21 days. In kind it is functional. The procedure, abridged: as §1
The subject of data set [13] is Leaf. In words: Drug absorption in Conyza canadensis (horseweed) assessed as translocation in treated leaf at […] measured after 96 hr by liquid scintillation spectrometry. It is filed as ADME. As to conditions: erigeron canadensis, other. The procedure, abridged: as §2
The test system of data set [14] is Erigeron canadensis. In words: Drug absorption in Conyza canadensis (horseweed) assessed as translocation in rest of plant at […] measured after 96 hr by liquid scintillation spectrometry. It is filed as ADME, organism-based. As to conditions: in vivo. In short, it runs like this: as §2
For data set [15], the system named is Leaf. As to the kind of experiment: Drug absorption in Conyza sumatrensis (tall fleabane) assessed as translocation in treated leaf at […] measured after 96 hr by liquid scintillation spectrometry. As to conditions: topical_or_ocular. In kind it is ADME. The procedure, abridged: as §2
The subject of data set [16] is Conyza bonariensis. As to the kind of experiment: Herbicidal activity against Conyza bonariensis (hairy fleabane) at flowering stage (BBHC55) assessed as growth inhibition measured after 21 days. It is filed as functional. The procedure, abridged: as §1

With `O=C(O)CNCP(=O)(O)O` [GLYPHOSATE], the ED50 in data set [1] was 15.7 gAi/ha; in data set [8], 34.9 gAi/ha; in data set [11] it was 2.9 gAi/ha; in data set [12], 86.6 gAi/ha; in data set [16] it was 117.5 gAi/ha. Also, the Drug transport in data set [2] was determined as 5.9%; in [3], 8.3%; in data set [5] it was 6.4%; in data set [6], 2.8%; in [7] it was 85.2%; in [9], 11.6%. Moreover, the Drug transport in data set [13] came out at 93%; in data set [14], 4%; in data set [15], 82.4%. Further, the Ratio ED50 in [4] amounted to 12; in [10], 5.4.
